In ChEMBL document CHEMBL2046345, “Synthesis of Leubethanol derivatives and evaluation against Mycobacterium tuberculosis” (Bioorg Med Chem, 2012):
Values after ≈ are worked out from the molar mass of the structure shown.

Assays:
[1] = tested on: Mycobacterium tuberculosis; experiment: Antimycobacterial activity against Mycobacterium tuberculosis H37Rv ATCC 27294 by MABA method; assay type: functional
How it was run: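 M. tuberculosis H37Rv (ATCC 27294), susceptible to all five first-line drugs, in modified Microplate Alamar Blue Assay. Two-fold serial dilutions were made in Middlebrook 7H9-OADC, 100–0.78 µg/mL, with 1:50 bacterial suspension (~6×10⁶ CFU/mL, McFarland 1). Incubation 37 °C, 5% CO₂, 5–7 days, then Alamar Blue plus 10% Tween-80, 24 h. MIC = first blue well, confirmed microscopically. Ethambutol was the reference; triplicate independent experiments.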

[2] = Cytotoxicity against african green monkey Vero cells after 48 hrs by MTT assay; assay type: cell-based; conditions: chlorocebus sabaeus
How it was run: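 Vero cells grown in RPMI-1640 with 10% FBS, penicillin and streptomycin, 37 °C, 5% CO₂. Exposed to compound 500–0.5 µg/mL for 48 h, then MTT (4 mg/mL in PBS) for 3 h. Formazan dissolved in DMSO, absorbance read at 575 nm. CC50 = concentration inhibiting 50% viability by linear regression; rounded mean of three experiments.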

[3] = Selectivity index, ratio of CC50 for african green monkey Vero cells to MIC for Mycobacterium tuberculosis H37Rv ATCC 27294; assay type: functional
How it was run: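 SI calculated as CC50 (Vero, MTT, 48 h) divided by MIC against H37Rv (MABA).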

| SMILES | MIC [1] | CC50 at 48 h [2] | Selectivity Index [3] |
| --- | --- | --- | --- |
| Cc1cc(O)c2c(c1)[C@H]([C@@H](C)CCCC(C)C)CC[C@H]2C | 30.3 µM (≈ 8.74 µg/mL) | 192 µM | 6.3 |
| Cc1cc(O)c2c(c1)[C@H]([C@@H](C)CCCC(C)(C)O)CC[C@H]2C | 200 µM (≈ 60.9 µg/mL) |  |  |
| Cc1cc(O)c2c(c1)[C@H]([C@@H](C)CCC(O)C(C)(C)N=[N+]=[N-])CC[C@H]2C (stereo partly specified) | 181 µM (≈ 62.5 µg/mL) | 231 µM | 1.3 |
| Cc1cc(O)c2c(c1)[C@H]([C@@H](C)CCC(N=[N+]=[N-])C(C)(C)O)CC[C@H]2C (stereo partly specified) | 90 µM (≈ 31.1 µg/mL) | 127 µM | 1.4 |
| Cc1cc(O)c2c(c1)[C@H]([C@@H](C)CCC(O)C(C)(C)N)CC[C@H]2C (stereo partly specified) | 98 µM (≈ 31.3 µg/mL) | 141 µM | 1.4 |
| Cc1cc(O)c2c(c1)[C@H]([C@@H](C)CCC(N)C(C)(C)O)CC[C@H]2C (stereo partly specified) | 98 µM (≈ 31.3 µg/mL) | 158 µM | 1.6 |
| C/C(=C\CC[C@H](C)[C@@H]1CC[C@@H](C)c2c(O)cc(C)cc21)CO | 25.8 µM (≈ 7.8 µg/mL) | 132 µM | 5.1 |
| C/C(C=O)=C\CC[C@H](C)[C@@H]1CC[C@@H](C)c2c(O)cc(C)cc21 | 25.8 µM (≈ 7.75 µg/mL) | 116 µM | 4.5 |
| CCCCOc1cc(C)cc2c1[C@H](C)CC[C@H]2[C@@H](C)CCC=C(C)C | > 200 µM |  |  |
| CCCCCCOc1cc(C)cc2c1[C@H](C)CC[C@H]2[C@@H](C)CCC=C(C)C | > 200 µM |  |  |
| CC(C)=CCC[C@H](C)[C@@H]1CC[C@@H](C)c2c(OCc3ccc(Cl)cc3)cc(C)cc21 | > 200 µM |  |  |
| CC(C)=CCC[C@H](C)[C@@H]1CC[C@@H](C)c2c(OCc3ccc([N+](=O)[O-])cc3)cc(C)cc21 | > 200 µM |  |  |
| CC(C)=CCC[C@H](C)[C@@H]1CC[C@@H](C)c2c(OCc3cc([N+](=O)[O-])cc([N+](=O)[O-])c3)cc(C)cc21 | > 200 µM |  |  |
| CC(C)=CCC[C@H](C)[C@@H]1CC[C@@H](C)c2c(OCCCCBr)cc(C)cc21 | > 200 µM |  |  |
| CC(C)=CCC[C@H](C)[C@@H]1CC[C@@H](C)c2c(OCCCCOc3cc(C)cc4c3[C@H](C)CC[C@H]4[C@@H](C)CCC=C(C)C)cc(C)cc21 | 200 µM (≈ 125 µg/mL) |  |  |
| CC(C)=CCC[C@H](C)[C@@H]1CC[C@@H](C)c2c(OCCCCCCBr)cc(C)cc21 | > 200 µM |  |  |
| CC(C)=CCC[C@H](C)[C@@H]1CC[C@@H](C)c2c(OCCCCCCOc3cc(C)cc4c3[C@H](C)CC[C@H]4[C@@H](C)CCC=C(C)C)cc(C)cc21 | 190 µM (≈ 124 µg/mL) |  |  |
| CC(C)=CCC[C@H](C)[C@@H]1CC[C@@H](C)c2c(OC(=O)c3ccc([N+](=O)[O-])cc3)cc(C)cc21 | > 200 µM |  |  |
| CC(C)=CCC[C@H](C)[C@@H]1CC[C@@H](C)c2c(OC(=O)c3ccco3)cc(C)cc21 | > 200 µM |  |  |
| CC(C)=CCC[C@H](C)[C@@H]1CC[C@@H](C)c2c(O)cc(C)c(Cc3cc([N+](=O)[O-])cc([N+](=O)[O-])c3)c21 | 17.2 µM (≈ 8.03 µg/mL) | > 770 µM | >45 |
| Cc1cc(O)c2c(c1)[C@H]([C@@H](C)CCC1OC1(C)C)CC[C@H]2C (mixture of isomers) | 103 µM | 661 µM | 6.4 |
| CC[C@@H](CO)NCCN[C@@H](CC)CO [ETHAMBUTOL] | 7.5 µM (≈ 1.53 µg/mL) | > 500 µM | >67 |
| COc1cc(C)cc2c1[C@H](C)CC[C@H]2[C@@H](C)CCC=C(C)C [LEUBETHANOL METHYL ETHER] | > 200 µM |  |  |
| CC(C)=CCC[C@H](C)[C@@H]1CC[C@@H](C)c2c(O)cc(C)cc21 [LEUBETHANOL] | 25.1 µM (≈ 7.19 µg/mL) | 123 µM | 4.9 |
| CC(=O)Oc1cc(C)cc2c1[C@H](C)CC[C@H]2[C@@H](C)CCC=C(C)C [LEUBETHANYL ACETATE] | 48.7 µM | > 1100 µM | >22.6 |
| CC(C)=CCC[C@H](C)[C@@H]1CC[C@@H](C)c2c(OC(=O)c3ccccc3)cc(C)cc21 [LEUBETHANYL BENZOATE] | > 200 µM |  |  |
| CCCCCC(=O)Oc1cc(C)cc2c1[C@H](C)CC[C@H]2[C@@H](C)CCC=C(C)C [LEUBETHANYL HEXANOATE] | > 200 µM |  |  |
